Calls of active or inactive are those of the source. The rule behind the calls is not given here.
Columns and labels:
[1] = test system: Oryctolagus cuniculus; assay: Narcotic antagonist activity in iv dosed rabbit assessed as inhibition of morphine-induced respiratory depression; format: functional
How it was run: (§1)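 Rabbits given test compound iv; read-out is antagonism of morphine-induced respiratory depression; expressed as AD50 in mg/kg or as % antagonism at a fixed dose.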

[2] = test system: Mus musculus; assay: Analgesic activity in mouse assessed as inhibition of AcOH-induced writhing up to 22.5 mg/kg, sc; format: functional, organism-based; design: dose 22.5 mg/kg
[3] = (§2) Acute toxicity in sc dosed mouse; format: organism-based; settings: in vivo
[4] = test system: Mus musculus; assay: Analgesic activity in sc dosed mouse assessed as inhibition of AcOH-induced writhing; format: functional
[5] = test system: Mus musculus; assay: Analgesic activity in mouse assessed as inhibition of AcOH-induced writhing up to 10 mg/kg, sc; format: functional, organism-based; design: dose 10 mg/kg
[6] = test system: Mus musculus; assay: Analgesic activity in sc dosed mouse by hot-plate method; format: functional; settings: Mus musculus, sc; read-out: ED50
[7] = test system: Oryctolagus cuniculus; assay: Narcotic antagonist activity in rabbit assessed as inhibition of morphine-induced respiratory depression at 5 mg/kg, iv; format: functional; how it was run: as §1
[8] = test system: Mus musculus; assay: Analgesic activity in sc dosed mouse assessed as time duration of activity by hot-plate method; format: functional
[9] = test system: Mus musculus; assay: as §2; format: organism-based; settings: in vivo
[10] = Mus musculus, sc, read-out: ED50

| Compound | Activity [2] | LD50 [3] | ED50 [4, 10] | also measured |
| --- | --- | --- | --- | --- |
| C/C=C\N1CC[C@]23CCCC[C@H]2[C@H]1Cc1ccc(O)cc13.Cl |  |  |  | AD50 [1]: 0.014 mg/kg |
| Br.CC1N(C)C2CCCC1(c1cc(O)cc(O)c1)C2 (racemic) | inactive | > 100 mg/kg |  |  |
| CN1CC2(c3ccccc3)CCCC1C2.Cl (racemic) |  | > 30 mg/kg | 22.8 mg/kg |  |
| COc1cccc(C23CCCC(C2)NC3)c1.O=C(O)C(=O)O (racemic) | inactive | > 100 mg/kg |  |  |
| Br.COc1cccc(C23CCCC(C2)NC3C)c1 (racemic) | inactive | > 100 mg/kg |  |  |
| Br.Oc1cccc(C23CCCC(C2)NC3)c1 (racemic) | inactive | > 100 mg/kg |  |  |
| Br.CC1NC2CCCC1(c1cccc(O)c1)C2 (racemic) | inactive | > 100 mg/kg |  |  |
| Br.COc1cccc(C23CCCC(C2)N(C)C3)c1 (racemic) |  | 31.2 mg/kg | 8.6 mg/kg |  |
| Br.COc1cccc(C23CCCC(C2)N(C)C3C)c1 (racemic) |  | 25.9 mg/kg | 6.1 mg/kg |  |
| Br.CCC1N(C)C2CCCC1(c1cccc(O)c1)C2 (racemic) |  | 59.8 mg/kg | 8.8 mg/kg |  |
| Br.CC1N(C)C2CCCC1(c1ccccc1O)C2 (racemic) | inactive | > 100 mg/kg |  |  |
| Br.CC1N(C)C2CCCC1(c1ccc(O)cc1)C2 (racemic) | inactive | > 100 mg/kg |  |  |
| Br.CC1N(C)C2CCCC1(c1ccc(O)c(O)c1)C2 (racemic) |  | > 10 mg/kg |  | Activity [5]: inactive |
| CN1CC2(c3cc(O)cc(O)c3)CCCC1C2 (racemic) | inactive | > 225 mg/kg |  |  |
| CC(=O)Oc1cccc(C23CCCC(C2)N(C)C3C)c1.Cl (racemic) |  | 123 mg/kg |  | ED50 [6]: 3.5 mg/kg; ED50 [4]: 2.9 mg/kg |
| Br.CCC1N(C)C2CCCC1(c1cccc(OC(C)=O)c1)C2 (racemic) |  | 55.1 mg/kg | 10.1 mg/kg | ED50 [6]: 9.9 mg/kg |
| Br.CCC(=O)Oc1cccc(C23CCCC(C2)N(C)C3C)c1 (racemic) |  | 114 mg/kg | 2.3 mg/kg | ED50 [6]: 9.9 mg/kg |
| Br.CCCCCC(=O)Oc1cccc(C23CCCC(C2)N(C)C3C)c1 (racemic) |  | 156 mg/kg | 12.3 mg/kg |  |
| Br.CC1N(C)C2CCCC1(c1cccc(OC(=O)c3ccccc3)c1)C2 (racemic) |  | 156 mg/kg | 5.7 mg/kg |  |

| Compound | Activity [2] | LD50 [3] | ED50 [4, 10] | also measured |
| --- | --- | --- | --- | --- |
| Br.CC1N(C)C2CCCC1(c1cccc(OC(=O)c3cccnc3)c1)C2 (racemic) |  | 184 mg/kg | 5.5 mg/kg |  |
| O=C(O)C(=O)O.c1ccc(C23CCCC(C2)N(CC2CC2)C3)cc1 (racemic) | inactive | > 30 mg/kg |  | inhibition in vivo at 5 mg/kg [7]: 41% |
| C=CCN1CC2(c3ccccc3)CCCC1C2.O=C(O)C(=O)O (racemic) | inactive | > 100 mg/kg |  | AD50 [1]: 2.2 mg/kg |
| O=C(O)C(=O)O.c1ccc(CCN2CC3(c4ccccc4)CCCC2C3)cc1 (racemic) | inactive | > 100 mg/kg |  |  |
| Cl.O=C(CCN1CC2(c3ccccc3)CCCC1C2)c1ccccc1 (racemic) | inactive | > 100 mg/kg |  |  |
| Cl.O=C(CCCN1CC2(c3ccccc3)CCCC1C2)c1ccc(F)cc1 (racemic) |  | > 200 mg/kg | 4.1 mg/kg |  |
| CCCCCCN1CC2(c3cccc(O)c3)CCCC1C2.Cl (racemic) |  | > 100 mg/kg | 17.5 mg/kg |  |
| Cl.Oc1cccc(C23CCCC(C2)N(CC2CC2)C3)c1 (racemic) |  | > 100 mg/kg | 30 mg/kg | AD50 [1]: 1.8 mg/kg |
| Cl.Oc1cccc(C23CCCC(C2)N(CC2CCC2)C3)c1 (racemic) |  | > 30 mg/kg |  | AD50 [1]: 3.5 mg/kg; Activity [5]: inactive |
| C=CCN1CC2(c3cccc(O)c3)CCCC1C2.Cl (racemic) | inactive | > 100 mg/kg |  | AD50 [1]: 1.7 mg/kg |
| C#CCN1CC2(c3cccc(O)c3)CCCC1C2.O=C(O)C(=O)O (racemic) | inactive | > 100 mg/kg |  | AD50 [1]: 1.6 mg/kg |
| O=C(O)C(=O)O.Oc1cccc(C23CCCC(C2)N(CCc2ccccc2)C3)c1 (racemic) | inactive | > 100 mg/kg |  |  |
| Cl.Oc1cccc(C23CCCC(C2)N(C/C=C/c2ccccc2)C3)c1 (racemic) | inactive | > 100 mg/kg |  | AD50 [1]: 0.96 mg/kg |
| Cl.O=C(CCN1CC2(c3cccc(O)c3)CCCC1C2)c1ccccc1 (racemic) |  | 184 mg/kg | 10.1 mg/kg |  |
| Cl.O=C(CCCN1CC2(c3cccc(O)c3)CCCC1C2)c1ccccc1 (racemic) |  | > 100 mg/kg | 5.2 mg/kg |  |
| Cl.O=C(CCCN1CC2(c3cccc(O)c3)CCCC1C2)c1ccc(F)cc1 (racemic) |  | > 100 mg/kg | 2 mg/kg |  |
| CCN1C2CCCC(c3cccc(O)c3)(C2)C1C.Cl (racemic) | inactive | > 30 mg/kg |  |  |
| CCCN1C2CCCC(c3cccc(O)c3)(C2)C1C.Cl (racemic) | inactive | > 30 mg/kg |  | AD50 [1]: 0.03 mg/kg |
| CCCCN1C2CCCC(c3cccc(O)c3)(C2)C1C.Cl (racemic) |  | > 30 mg/kg |  | Activity [5]: inactive |

| Compound | Activity [2] | LD50 [3] | ED50 [4, 10] | also measured |
| --- | --- | --- | --- | --- |
| CCCCCN1C2CCCC(c3cccc(O)c3)(C2)C1C.Cl (racemic) |  | 36.7 mg/kg | 1.5 mg/kg | inhibition [7]: inactive |
| C=CCN1C2CCCC(c3cccc(O)c3)(C2)C1C.Cl (racemic) |  | > 30 mg/kg | 22.5 mg/kg | AD50 [1]: 0.17 mg/kg |
| Br.CC(C)=CCN1C2CCCC(c3cccc(O)c3)(C2)C1C (racemic) |  | > 30 mg/kg | 15 mg/kg | AD50 [1]: 0.086 mg/kg |
| C#CCN1C2CCCC(c3cccc(O)c3)(C2)C1C.Cl (racemic) |  | > 100 mg/kg | 22.5 mg/kg | AD50 [1]: 0.19 mg/kg |
| Br.CC1N(C)C2CCCC1(c1cccc(O)c1)C2 (racemic; 8) |  | 113 mg/kg |  | ED50 [6]: 8 mg/kg; AD50 [1]: 2.6 mg/kg; ED50 [4]: 4.5 mg/kg; Time [8]: 127 min |
| CC1C2CCCC1(c1cccc(O)c1)CN2C (racemic; 13) [listing 1 of 2 here] |  | > 30 mg/kg |  | AD50 [1]: 1.1 mg/kg |
| CC1C2CCCC1(c1cccc(O)c1)CN2C (racemic; 13) [listing 2 of 2 here] |  |  |  | Activity [5]: inactive |
| Br.CC1C2CCCC1(c1cccc(O)c1)C(C)N2C (racemic; 14) |  | > 30 mg/kg |  |  |
| CC1C2CCCC1(c1cccc(O)c1)C(C)N2C (racemic; 14) |  |  |  | Activity [5]: inactive |
| CC1C2CCCC1(c1cccc(O)c1)CN2C (racemic; 15) [listing 1 of 2 here] |  |  |  | AD50 [1]: 0.18 mg/kg |
| CC1C2CCCC1(c1cccc(O)c1)CN2C (racemic; 15) [listing 2 of 2 here] |  |  |  | Activity [5]: inactive |
| CC1C2CCCC1(c1cccc(O)c1)C(C)N2C (racemic; 16) |  |  |  | Activity [5]: inactive |
| CC(=O)Oc1cccc(C23CCCC(C2)N(C)C3C)c1.Cl (single isomer, unassigned; (-)) |  |  |  | LD50 [9]: 113.5 mg/kg |
| COc1ccc2c3c1O[C@H]1[C@@H](O)C=C[C@H]4[C@@H](C2)N(C)CC[C@@]341.COc1ccc2c3c1O[C@H]1[C@@H](O)C=C[C@H]4[C@@H](C2)N(C)CC[C@@]341.O.O=P(O)(O)O.O=P(O)(O)O [CODEINE PHOSPHATE] |  | 231 mg/kg | 9.5 mg/kg | ED50 [6]: 7.5 mg/kg |
| CCOC(=O)C1(c2ccccc2)CCN(C)CC1.Cl [MEPERIDINE HYDROCHLORIDE] |  | 273 mg/kg | 4.5 mg/kg | ED50 [6]: 4.7 mg/kg |
| CN1CC[C@]23c4c5ccc(O)c4O[C@H]2[C@@H](O)C=C[C@H]3[C@H]1C5.Cl [MORPHINE HYDROCHLORIDE] |  |  | 0.8 mg/kg | ED50 [6]: 1.2 mg/kg |
| C=CCN1CC[C@]23c4c5ccc(O)c4O[C@H]2[C@@H](O)C=C[C@H]3[C@H]1C5.Cl [NALORPHINE HYDROCHLORIDE] |  |  |  | AD50 [1]: 0.16 mg/kg |
| C=CCN1CC[C@]23c4c5ccc(O)c4O[C@H]2C(=O)CC[C@@]3(O)[C@H]1C5.Cl [NALOXONE HYDROCHLORIDE] |  |  |  | AD50 [1]: 0.0044 mg/kg |
| CC(C)=CCN1CCC2(C)c3cc(O)ccc3CC1C2C.Cl (stereo unspecified) [PENTAZOCINE HYDROCHLORIDE] |  | 190 mg/kg | 4.5 mg/kg | ED50 [6]: 12.3 mg/kg; AD50 [1]: 1.5 mg/kg |
